Laboratory results taken from ChEMBL document CHEMBL4334468, “Exploring Mitochondria-Mediated Intrinsic Apoptosis by New Phytochemical Entities: An Explicit Observation of Cytochrome c Dynamics on Lung and Melanoma Cancer Cells” (J Med Chem, 2019).
Calls of active or inactive are those of the source. The calls are words filed in the database; no cut-off is given here.

Tests used:
A549 [1] = assay: Induction of apoptosis related protein expression in human A549 cells assessed as increase in CD40 expression at 20 uM incubated for 12 hrs by apoptosis antibody array; type: functional, cell-based
A-375 [2] = assay: Induction of DNA damage in human A375 cells after 4 hrs by Raman spectral imaging analysis; type: functional, cell-based
A549 [3] = assay: Cytotoxicity in human A549 cells assessed as reduction in cell viability at 0.001 to 100 uM incubated for 24 to 48 hrs by LDH assay; type: functional, cell-based
Outline: (§1)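 LDH released into the culture medium after plasma membrane damage was quantified and expressed as percentage cytotoxicity.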

A549 [4] = assay: Antimetastatic activity in human A549 cells assessed as reduction in cell migration at 10 nM by crystal violet staining based transwell chamber assay; type: functional
Outline: (§2)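 Transwell chamber migration assay. Cells migrating to the lower side were imaged and quantified against untreated control.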

A-375 [5] = assay: Inhibition of mitochondrial membrane potential in human A375 cells at 1 uM by TMRE staining based assay; type: functional, cell-based
A-375 [6] = assay: Induction of morphological changes in human A375 cells at 20 uM by phase contrast microscopy; type: functional, cell-based
A-375 [7] = assay: Induction of apoptosis in human A375 cells at 1 uM by APOP assay; type: functional, cell-based
A549 [8] = assay: Induction of apoptosis in human A549 cells assessed as early apoptotic cells level at 1 uM incubated for 24 hrs by FITC-Annexin V staining based assay (reference value: 0.01%); type: functional
A549 [9] = assay: Induction of cell cycle arrest in human A549 cells assessed as accumulation at S phase at 10 nM by propodium iodide staining based flow cytometric analysis (reference value: 25%); type: functional
Outline: (§3)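 DNA was stained with propidium iodide and analysed by flow cytometry. Histograms give the fraction of cells in G0/G1, S and G2/M phases.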

A-375 [10] = assay: Antimetastatic activity in human A375 cells assessed as reduction in cell migration at 10 nM by crystal violet staining based transwell chamber assay; type: functional; outline: as §2
[11] = Antioxidant activity assessed as hydroxyl radical scavenging activity at 1 to 1000 ug/ml incubated for 1 hr; type: functional
A-375 [12] = assay: Induction of apoptosis in human A375 cells assessed as increase in caspase-2 levels at 1 uM incubated for 12 hrs by spectrofluorometry; type: functional, cell-based
A-375 [13] = assay: Antimetastatic activity in human A375 cells assessed as reduction in cell invasion at 10 nM by crystal violet staining based transwell chamber assay; type: functional
Outline: (§4)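 Invasion was measured in a transwell chamber, with cells moving across Matrigel toward the lower chamber. Invaded cells were imaged and quantified against untreated control.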

A-375 [14] = assay: Induction of DNA damage in human A375 cells by SERS spectral analysis; type: functional, cell-based
A-375 [15] = assay: Induction of cell cycle arrest in human A375 cells assessed as accumulation at G2/M phase at 10 nM by propodium iodide staining based flow cytometric analysis; type: functional; outline: as §3
A-375 [16] = assay: Cytotoxicity in human A375 cells assessed as reduction in cell viability at 0.001 to 100 uM incubated for 24 to 48 hrs by LDH assay; type: functional, cell-based; outline: as §1
A549 [17] = assay: Induction of apoptosis related protein expression in human A549 cells assessed as increase in CD40L expression at 20 uM incubated for 12 hrs by apoptosis antibody array; type: functional, cell-based
A-375 [18] = assay: Induction of apoptosis in human A375 cells at 1 uM by TUNEL assay; type: functional, cell-based
A549 [19] = assay: Induction of morphological changes in human A549 cells assessed as change in shape of cells from spindle to spherical at 1 uM by atomic force microscopy; type: functional, cell-based
A-375 [20] = assay: Induction of morphological changes in human A375 cells assessed as change in shape of cells from spindle to spherical at 1 uM by atomic force microscopy; type: functional, cell-based
A549 [21] = assay: Antimetastatic activity in human A549 cells assessed as reduction in cell invasion at 10 nM by crystal violet staining based transwell chamber assay; type: functional; outline: as §4
A549 [22] = assay: Induction of apoptosis in human A549 cells at 1 uM by APOP assay; type: functional, cell-based
Outline: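 APOPercentage dye uptake in treated A549 cells, which stain purple-red in early apoptosis when phosphatidylserine is translocated. Accumulated dye was then quantified against unstained untreated controls.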

A-375 [23] = assay: Induction of apoptosis in human A375 cells assessed as increase in caspase-3 levels at 1 uM incubated for 12 hrs by spectrofluorometry; type: functional, cell-based
A-375 [24] = assay: Induction of apoptosis in human A375 cells assessed as cytochrome-c release after 4 to 12 hrs by spectrophotometry; type: functional, cell-based
A549 [25] = assay: Inhibition of colony formation in human A549 cells at 1 nM by crystal violet staining based assay; type: functional, cell-based
A549 [26] = assay: Inhibition of mitochondrial membrane potential in human A549 cells at 1 uM by TMRE staining based assay; type: functional, cell-based
A-375 [27] = assay: Induction of cell cycle arrest in human A375 cells assessed as accumulation at G0/G1 phase at 10 nM by propodium iodide staining based flow cytometric analysis; type: functional; outline: as §3
A549 [28] = assay: Induction of intracellular ROS generation in human A549 cells by DCFDA dye based fluorescence assay relative to control; type: functional, cell-based
Outline: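 Intracellular ROS in A549 cells was measured with the DCFDA probe over 1-100 µM, with paclitaxel as positive control. Readout is fold change in fluorescence intensity relative to untreated control.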

A-375 [29] = assay: Induction of DNA fragmentation in human A375 cells after 4 hrs by agarose gel electrophoresis; type: functional, cell-based
A549 [30] = assay: Induction of apoptosis in human A549 cells assessed as increase in caspase-3 levels at 1 uM incubated for 12 hrs by spectrofluorometry; type: functional, cell-based
A-375 [31] = assay: Antimetastatic activity in human A375 assessed as inhibition of cell migration rate at 1 nM incubated up to 24 hrs by scratch wound healing assay; type: functional, cell-based
Outline: (§5)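 Scratch wound healing assay. The cell-free zone was followed over time up to 24 h, with untreated control wells as reference. Closure was quantified as migration rate.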

A549 [32] = assay: Cytotoxicity in human A549 cells assessed as reduction in cell viability incubated for 48 hrs by MTT assay; type: functional, cell-based; conditions: Homo sapiens, A549, 48 h; read-out: IC50
Outline: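 MTT viability assay on A375 melanoma, A549 lung adenocarcinoma and WI-38 normal lung fibroblast cells after 24 and 48 h treatment. IC50 values are in µM, expressed as mean ± SD.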

A549 [33] = assay: Induction of apoptosis in human A549 cells assessed as cytochrome-c release after 6 to 8 hrs by Raman spectral imaging analysis; type: functional, cell-based
A-375 [34] = assay: Induction of GSH depletion in human A375 cells by fluorimetry; type: functional, cell-based
[35] = Antioxidant activity assessed as DPPH radical scavenging activity at 1 to 1000 ug/ml incubated for 30 mins by spectrophotometry; type: functional
A549 [36] = assay: Induction of apoptosis related protein expression in human A549 cells assessed as increase in p21 expression at 20 uM incubated for 12 hrs by apoptosis antibody array; type: functional, cell-based
A549 [37] = assay: Induction of DNA fragmentation in human A549 cells after 3 hrs by chemometec-DNA fragmentation assay relative to control; type: functional
A-375 [38] = assay: Induction of morphological changes in human A375 cells assessed as induction of membrane breakage, blebbing and leakage of intracellular components at 1 uM by atomic force microscopy; type: functional, cell-based
A549 [39] = assay: Antimetastatic activity in human A549 cells assessed as inhibition of cell migration rate at 1 nM incubated up to 24 hrs by scratch wound healing assay; type: functional, cell-based; outline: as §5
A549 [40] = assay: Induction of morphological changes in human A549 cells at 20 uM by phase contrast microscopy; type: functional, cell-based

In the case of `COc1cc(C2Oc3cc(-c4cc(=O)c5c(O)cc(O)cc5o4)ccc3OC2/C=C2\C(=O)ON=C2c2ccc(Cl)cc2)ccc1O` (stereo not given), the Activity (A549 [1]) is reported as “Active”, the Activity (A-375 [2]) is reported as “Active” and the Activity (A549 [3]) is reported as “Active”. The Activity (A549 [4]) was “Active”, the inhibition (A-375 [5]) was “Active” and the Activity (A-375 [6]) was “Active”. For the same molecule, the Activity (A-375 [7]) was “Active”, the Activity (A549 [8]) was 9% and the Activity (A549 [9]) was 40%. The Activity (A-375 [10]) was “Active”, the Activity [11] was “Dose-dependent effect” and the Activity (A-375 [12]) was “Active”. For the same molecule, the Activity (A-375 [13]) was “Active”, the Activity (A-375 [14]) was “Active” and the Activity (A-375 [15]) was “Active”. The Activity (A-375 [16]) was “Active”, the Activity (A549 [17]) was “Active” and the Activity (A-375 [18]) was “Active”. The Activity (A549 [19]) was “Active”, the Activity (A-375 [20]) was “Active” and the Activity (A549 [21]) was “Active”. The Activity (A549 [22]) was “Active”, the Activity (A-375 [23]) was “Active” and the Activity (A-375 [24]) was “Active”. The inhibition (A549 [25]) was “Active”, the inhibition (A549 [26]) was “Active” and the Activity (A-375 [27]) was “Active”. The Activity (A549 [28]) was “Dose-dependent effect”, the Activity (A-375 [29]) was “Active” and the Activity (A549 [30]) was “Active”. For the same molecule, the Activity (A-375 [31]) was “Active”, the IC50 (A549 [32]) was 1.2 µM and the Activity (A549 [33]) was “Active”. For the same molecule, the Activity (A-375 [34]) was “Active”, the Activity [35] was “inactive” and the Activity (A549 [36]) was “Active”. The Activity (A549 [37]) was 14.5%, the Activity (A-375 [38]) was “Active” and the Activity (A549 [39]) was “Active”. The Activity (A549 [40]) was “Active”.
